Converted amounts (≈) assume the structure as drawn.
How the values were obtained:
Type in all cases: functional
Staphylococcus aureus [1] = experiment: Antibacterial activity against Staphylococcus aureus GISA L3798 after 24 hrs by broth microdilution method
In short: (§1)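 Broth microdilution per CLSI in Müller Hinton broth with 20 mg/L CaCl2 and 10 mg/L MgCl2. Inoculum 5 × 10^5 cfu/mL, 24 h at 37 °C. Compounds dissolved in DMSO and diluted in medium just before testing. MIC taken as lowest concentration giving complete suppression of visible growth.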

Enterococcus faecium [2] = experiment: Antibacterial activity against Enterococcus faecium L568 expressing VanS gene after 24 hrs by broth microdilution method
In short: (§2)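 CLSI broth microdilution MIC in Müller Hinton broth with 20 mg/L CaCl2 and 10 mg/L MgCl2. Compounds were dissolved in DMSO and diluted in medium just before testing. Inoculum was 5 × 10^5 cfu/mL, incubated 24 h at 37 °C. MIC was the lowest concentration giving complete suppression of visible growth. Strains came from ATCC or an in-house collection (L-prefix).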

Enterococcus faecalis [3] = experiment: Antibacterial activity against Enterococcus faecalis L560 expressing VanA gene after 24 hrs by broth microdilution method; in short: as §2
Enterococcus faecalis [4] = experiment: Antibacterial activity against Enterococcus faecalis L559 expressing VanS gene after 24 hrs by broth microdilution method; in short: as §2
Streptococcus pyogenes = experiment: Antibacterial activity against Streptococcus pyogenes L49 after 24 hrs by broth microdilution method
Streptococcus pneumoniae = experiment: Antibacterial activity against Streptococcus pneumoniae ATCC 49619 after 24 hrs by broth microdilution method
Staphylococcus aureus [5] = experiment: Antibacterial activity against methicillin-resistant Staphylococcus aureus ND035208 after 24 hrs by broth microdilution method; in short: as §1
Enterococcus faecium [6] = experiment: Antibacterial activity against Enterococcus faecium L569 expressing VanA gene after 24 hrs by broth microdilution method; in short: as §2
Staphylococcus aureus [7] = experiment: Antibacterial activity against methicillin-sensitive Staphylococcus aureus L819/ATCC 19636 after 24 hrs by broth microdilution method; in short: as §2

Compound | MIC (Staphylococcus aureus [1]; GISA L3798, 24 h) | MIC (Enterococcus faecium [2]; L568, 24 h) | MIC (Enterococcus faecalis [3]; L560, 24 h) | MIC (Enterococcus faecalis [4]; L559, 24 h) | MIC (Streptococcus pyogenes; L49, 24 h) | MIC (Streptococcus pneumoniae; ATCC 49619, 24 h) | MIC (Staphylococcus aureus [5]; ND035208, 24 h) | MIC (Enterococcus faecium [6]; L569, 24 h) | MIC (Staphylococcus aureus [7]; L819/ATCC 19636, 24 h) | MIC (Staphylococcus aureus [1]) | MIC (Enterococcus faecium [2]) | MIC (Enterococcus faecalis [3]) | MIC (Enterococcus faecalis [4]) | MIC (Streptococcus pyogenes) | MIC (Streptococcus pneumoniae) | MIC (Staphylococcus aureus [5]) | MIC (Enterococcus faecium [6]) | MIC (Staphylococcus aureus [7])
C=C1NC(=O)[C@H](Cc2c[nH]c3ccc(Cl)cc23)NC(=O)[C@@H](NC(=O)/C(=C/C)NC(=O)[C@@H](N)C(C)C)CSC[C@@H](C(=O)N[C@@H]2C(=O)N3CCC[C@H]3C(=O)NCC(=O)N[C@H](C(=O)N[C@H](C(=O)N[C@H]3CSC[C@@H]4NC(=O)[C@H](CC(=O)O)NC(=O)[C@H](CSC[C@@H]5NC(=O)[C@H](Cc6ccccc6)NC(=O)[C@H](CS/C=C\NC5=O)NC4=O)NC(=O)CNC(=O)CNC(=O)CNC(=O)[C@@H]4C(O)C(O)CN4C3=O)[C@@H](C)O)CSC2C)NC(=O)[C@H](CC(C)C)NC1=O (stereo not given in full) | 1 µg/mL (≈ 0.444 µM) | 4 µg/mL (≈ 1.78 µM) | 1 µg/mL (≈ 0.444 µM) | 2 µg/mL (≈ 0.889 µM) | ≤ 0.001 µg/mL | 0.015 µg/mL (≈ 0.00667 µM) | 1 µg/mL (≈ 0.444 µM) | 4 µg/mL (≈ 1.78 µM) | 0.25 µg/mL (≈ 0.111 µM) |  |  |  |  |  |  |  |  | 
C=C1NC(=O)[C@H](Cc2c[nH]c3ccc(Cl)cc23)NC(=O)[C@@H](NC(=O)/C(=C/C)NC(=O)[C@@H](N)C(C)C)CSC[C@@H](C(=O)N[C@@H]2C(=O)N3CCC[C@H]3C(=O)NCC(=O)N[C@H](C(=O)N[C@H](C(=O)N[C@H]3CSC[C@@H]4NC(=O)[C@H](CC(=O)O)NC(=O)[C@H](CSC[C@@H]5NC(=O)[C@H](Cc6ccccc6)NC(=O)[C@H](CS/C=C\NC5=O)NC4=O)NC(=O)CNC(=O)CNC(=O)CNC(=O)[C@@H]4CC(O)CN4C3=O)[C@@H](C)O)CSC2C)NC(=O)[C@H](CC(C)C)NC1=O (stereo not given in full) | 2 µg/mL (≈ 0.895 µM) | 4 µg/mL (≈ 1.79 µM) | 2 µg/mL (≈ 0.895 µM) | 2 µg/mL (≈ 0.895 µM) | ≤ 0.001 µg/mL | 0.03 µg/mL (≈ 0.0134 µM) | 1 µg/mL (≈ 0.448 µM) | 4 µg/mL (≈ 1.79 µM) | 0.25 µg/mL (≈ 0.112 µM) |  |  |  |  |  |  |  |  | 
C=C1NC(=O)[C@H](Cc2c[nH]c3ccccc23)NC(=O)[C@@H](NC(=O)/C(=C/C)NC(=O)[C@@H](N)C(C)C)CSC[C@@H](C(=O)N[C@@H]2C(=O)N3CCC[C@H]3C(=O)NCC(=O)N[C@H](C(=O)N[C@H](C(=O)N[C@H]3CSC[C@@H]4NC(=O)[C@H](CC(=O)O)NC(=O)[C@H](CSC[C@@H]5NC(=O)[C@H](Cc6ccccc6)NC(=O)[C@H](CS/C=C\NC5=O)NC4=O)NC(=O)CNC(=O)CNC(=O)CNC(=O)[C@@H]4CCCN4C3=O)[C@@H](C)O)CSC2C)NC(=O)[C@H](CC(C)C)NC1=O (stereo not given in full) | 16 µg/mL (≈ 7.33 µM) | 32 µg/mL (≈ 14.7 µM) | 32 µg/mL (≈ 14.7 µM) | 64 µg/mL (≈ 29.3 µM) | ≤ 0.03 µg/mL | ≤ 0.03 µg/mL | 8 µg/mL (≈ 3.66 µM) | 32 µg/mL (≈ 14.7 µM) | 4 µg/mL (≈ 1.83 µM) |  |  |  |  |  |  |  |  | 
C=C1NC(=O)[C@H](Cc2c[nH]c3ccc(Cl)cc23)NC(=O)[C@@H](NC(=O)/C(=C/C)NC(=O)[C@@H](N)C(C)C)CSC[C@@H](C(=O)N[C@@H]2C(=O)N3CCC[C@H]3C(=O)NCC(=O)N[C@H](C(=O)N[C@H](C(=O)N[C@H]3CSC[C@@H]4NC(=O)[C@H](CC(=O)O)NC(=O)[C@H](CSC[C@@H]5NC(=O)[C@H](Cc6ccccc6)NC(=O)[C@H](CS/C=C\NC5=O)NC4=O)NC(=O)CNC(=O)CNC(=O)CNC(=O)[C@@H]4CCCN4C3=O)[C@@H](C)O)CSC2C)NC(=O)[C@H](CC(C)C)NC1=O (stereo not given in full) | 4 µg/mL (≈ 1.8 µM) | 8 µg/mL (≈ 3.61 µM) | 4 µg/mL (≈ 1.8 µM) | 8 µg/mL (≈ 3.61 µM) | ≤ 0.001 µg/mL | 0.03 µg/mL (≈ 0.0135 µM) | 4 µg/mL (≈ 1.8 µM) | 8 µg/mL (≈ 3.61 µM) | 0.5 µg/mL (≈ 0.225 µM) |  |  |  |  |  |  |  |  | 
GENTAMICIN |  |  |  |  |  |  |  |  |  | 0.02 µg/mL | 16 µg/mL | 4 µg/mL | 4 µg/mL | 16 µg/mL | 8 µg/mL | > 128 µg/mL | 16 µg/mL | 1 µg/mL
